Reference: ChEMBL document CHEMBL1152410, “Cytotoxic pentacyclic triterpenoids from Combretum sundaicum and Lantana camara as inhibitors of Bcl-xL/BakBH3 domain peptide interaction” (J Nat Prod, 2009)

What was measured:
KB = test: Cytotoxicity against human KB cells; assay type: functional, cell-based
Procedure, shortened: (§1)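 Cell growth-inhibition assay run by a previously published procedure, with Taxotere as the reference compound.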

MCF7 = test: Cytotoxicity against human MCF7 cells; assay type: functional, cell-based; procedure, shortened: as §1
Bcl-2-like protein 1 = Bcl-2-like protein 1 (Homo sapiens, UniProt Q07817); test: Binding affinity to Bcl-xL by fluorescein-labeled Bak-BH3 peptide competition binding assay
Bcl-2-like protein 1, sequence (Q07817 whole entry): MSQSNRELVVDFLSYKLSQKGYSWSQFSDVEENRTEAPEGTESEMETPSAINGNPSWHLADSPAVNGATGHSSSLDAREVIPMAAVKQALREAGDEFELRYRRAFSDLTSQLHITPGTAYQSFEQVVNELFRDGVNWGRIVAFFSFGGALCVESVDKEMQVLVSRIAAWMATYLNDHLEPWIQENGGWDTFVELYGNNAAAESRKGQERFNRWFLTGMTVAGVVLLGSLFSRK
Procedure, shortened: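 Fluorescence polarization displacement: test compound competes with fluorescein-labeled Bak BH3-domain peptide for binding to Bcl-xL. Ki is derived as the dissociation constant at equilibrium against this reference ligand. Unlabeled Bak(BH3) peptide and a substituted terphenyl derivative serve as positive controls. Runs are done in duplicate.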

HCT-116 = test: Cytotoxicity against human HCT116 cells; assay type: functional, cell-based; procedure, shortened: as §1
L1210 = test: Cytotoxicity against mouse L1210 cells; assay type: functional, cell-based; procedure, shortened: as §1

Row | Compound | IC50 (KB) | IC50 (MCF7) | Ki (Bcl-2-like protein 1) | IC50 (HCT-116) | IC50 (L1210)
1 | CC(=O)OC[C@]1(C)[C@@H](OC(C)=O)C[C@H](O[C@@H]2O[C@@H](C)[C@H](O)[C@@H](O)[C@H]2O)[C@]2(C)[C@H]3CC=C4[C@H]5C[C@](C)(C(=O)O)CC[C@]5(C)CC[C@@]4(C)[C@]3(C)CC[C@@H]12 | 8.2 µM | 10.5 µM | 7.2 µM | 8 µM | 
2 | CC(=O)OC[C@]1(C)[C@@H](OC(C)=O)C[C@H](O)[C@]2(C)[C@H]3CC=C4[C@H]5C[C@](C)(C(=O)O)CC[C@]5(C)CC[C@@]4(C)[C@]3(C)CC[C@@H]12 | 5.4 µM | 6 µM | 17.8 µM | 4.7 µM | 
3 | COC(=O)[C@]1(C)CC[C@]2(C)CC[C@]3(C)C(=CC[C@@H]4[C@@]5(C)[C@@H](O[C@@H]6O[C@@H](C)[C@H](O)[C@@H](O)[C@H]6O)C[C@H](O)[C@@](C)(COC(C)=O)[C@@H]5CC[C@]43C)[C@H]2C1 | 0.7 µM | 0.5 µM | > 100 µM | 0.4 µM | 
4 | CC(C)=CC(=O)O[C@@H]1CC(C)(C)C[C@@H]2C3=CC[C@@H]4[C@@]5(C)CCC(=O)[C@](C)(CO)[C@@H]5CC[C@@]4(C)[C@]3(C)CC[C@]21C(=O)O | 35.5 µM | 42.5 µM | 5.3 µM | 11.4 µM | 12.3 µM
5 | COC(=O)[C@]1(C)CC[C@]2(C)CC[C@]3(C)C(=CC[C@@H]4[C@@]5(C)[C@@H](O[C@@H]6O[C@@H](C)[C@H](O)[C@@H](O)[C@H]6O)C[C@H](OC(C)=O)[C@@](C)(COC(C)=O)[C@@H]5CC[C@]43C)[C@H]2C1 | 0.9 µM | 0.6 µM | > 100 µM | 0.3 µM | 
6 | COC(=O)[C@]1(C)CC[C@]2(C)CC[C@]3(C)C(=CC[C@@H]4[C@@]5(C)[C@@H](O)C[C@H](O)[C@@](C)(COC(C)=O)[C@@H]5CC[C@]43C)[C@H]2C1 | 2.9 µM | 4.6 µM | > 100 µM | 1.7 µM | 
7 | CC(=O)O[C@@]12CO[C@@H]1C[C@H](O)[C@@]1(C)C(=O)[C@H](O)C3=C(C)[C@@H](OC(=O)[C@H](O)[C@@H](NC(=O)OC(C)(C)C)c4ccccc4)C[C@@](O)([C@@H](OC(=O)c4ccccc4)[C@H]21)C3(C)C [DOCETAXEL] | 0.00015 µM | 0.0007 µM |  | 0.0012 µM | 
8 | C/C=C(/C)C(=O)O[C@@H]1CC(C)(C)C[C@@H]2C3=CC[C@@H]4[C@@]5(C)CCC(=O)[C@](C)(CO)[C@@H]5CC[C@@]4(C)[C@]3(C)CC[C@]21C(=O)O [ICTEROGENIN] | 15 µM | 11.3 µM | 7.6 µM | 5.8 µM | 6.8 µM
9 | C/C=C(/C)C(=O)O[C@@H]1CC(C)(C)C[C@H]2C3=CC[C@@H]4[C@@]5(C)CCC(=O)C(C)(C)[C@@H]5CC[C@@]4(C)[C@]3(C)CC[C@@]12C(=O)O [LANTADENE A] | 15.8 µM | 44.7 µM | > 100 µM | 41.8 µM | 16.3 µM
10 | CC(C)=CC(=O)O[C@@H]1CC(C)(C)C[C@@H]2C3=CC[C@@H]4[C@@]5(C)CCC(=O)C(C)(C)[C@@H]5CC[C@@]4(C)[C@]3(C)CC[C@]21C(=O)O [LANTADENE B] | 25.3 µM | 44 µM | > 100 µM | 11.4 µM | 16.1 µM
